Out of some 200,000 compounds screened, about 2,000 (1%) were called active. This is one part of a sample in which actives are shown more often than they occur. A number with no mark means an inactive call.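 Rule for the calls: active = inhibition above the campaign mean inhibition of all tested compounds plus 3 SD (cut at about 20% in these data); inactive = the rest.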
These compounds were tested against Neuropeptide Y receptor type 1 (Homo sapiens) (UniProt P25929) (assay: NPY-Y1 receptor antagonists, primary screen, cell-based (AID 1040;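 note: 0% = DMSO wells given NPY plus isoproterenol and 100% = isoproterenol alone without NPY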)). Details: HEK293-CNG Y1 cells, membrane potential fluorescence; at 3.6 µM; active compounds read high; NPY at EC95, then isoproterenol.
Outline: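 Material: Y1- and CNG-channel-expressing HEK293 cells / Probe or stimulus: NPY 25 nM then isoproterenol 1 µM plus Ro 20-1724 25 µM / Doses: 3.6 µM single dose, DMSO 0.4% / Schedule: compound incubation 1 h at room temperature, readout 45 min post-stimulation / Signal: membrane potential fluorescence / Benchmarks: isoproterenol-only wells as full block versus NPY-plus-isoproterenol wells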

Sequence of Neuropeptide Y receptor type 1 (Homo sapiens) (P25929 whole entry, looked up): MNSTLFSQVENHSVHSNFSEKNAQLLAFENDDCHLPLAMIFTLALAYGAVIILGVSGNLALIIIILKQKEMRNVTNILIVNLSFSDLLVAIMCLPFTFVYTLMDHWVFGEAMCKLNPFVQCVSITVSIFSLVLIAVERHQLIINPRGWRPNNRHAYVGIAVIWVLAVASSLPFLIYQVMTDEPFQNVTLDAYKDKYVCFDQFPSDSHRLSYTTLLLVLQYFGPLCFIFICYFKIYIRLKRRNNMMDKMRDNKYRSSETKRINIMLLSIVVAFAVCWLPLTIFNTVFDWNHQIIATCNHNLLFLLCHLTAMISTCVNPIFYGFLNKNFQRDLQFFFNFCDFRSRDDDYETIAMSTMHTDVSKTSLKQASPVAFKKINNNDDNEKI

In order of falling inhibition:
1. COC(=O)Cc1ccc(N(Cc2ccccc2F)S(=O)(=O)c2ccc(Br)cc2)cc1  18.1%
2. O=C(NCCCN1CCOCC1)c1ccccc1NS(=O)(=O)c1ccc(Br)cc1  11.9%
3. OCCNCc1cccc(OCc2ccccc2Cl)c1  11.2%
4. COc1ccc(CS(=O)/C(Cl)=C(/Cl)C(=O)Nc2ccc(OC)nc2)cc1 (centres undefined)  11.2%
5. O=C(CC(Cc1ccccc1)C(=O)O)NCCc1ccc2c(c1)OCO2 (centres undefined)  8.49%
6. Nc1nc(SCC(=O)NNc2c(Cl)cc(Cl)cc2Cl)n[nH]1  8.35%
7. S=c1[nH]nc(Nc2ccccc2)s1  7.84%
8. Cc1ccc(OCC(=O)N/N=C\c2ccco2)c(C)c1  7.4%
9. CC(=O)Nc1nc2ccccc2n1Cc1ccc(C)cc1  6.94%
10. Cc1cccc(C)c1OCC(=O)NC(Cc1c[nH]c2ccccc12)C(=O)O (centres undefined)  6.9%
11. OC(COc1ccc(CN2CCSCC2)cc1)CN1CCCCC1 (centres undefined)  6.88%
12. O=C(CC1SCCNC1=O)Nc1ccc(Cl)cc1 (centres undefined)  6.74%
13. Cc1ccc(-n2nc3ccc(NC(=O)/C=C/c4ccco4)cc3n2)cc1C  6.59%
14. Cc1cccc(C)c1OCC(O)CN1CCCCC1 (centres undefined)  6.39%
15. O=C(NCCCN1CCOCC1)c1ccccc1NS(=O)(=O)c1ccc(F)cc1  5.43%
16. COc1ccc(NC(=O)CCNS(=O)(=O)c2ccc3c(c2)c(=O)n(C)c(=O)n3C)cc1OC  5.39%
17. O=C(CN1CCN(c2ccc(O)cc2)CC1)NC1CCCc2ccccc21 (centres undefined)  4.77%
18. NC(=O)c1ccc(NC(=O)COC(=O)C(Cc2ccccc2)NC(=O)c2ccccc2)cc1 (centres undefined)  4.77%
19. O=c1c2ccccc2c(-c2ccccc2)nn1-c1ccccn1  4.37%
20. CC[C@H](C)[C@@H](C(=O)N1CCNCC1)n1cc([C@@H](N)Cc2ccc(O)cc2)nn1  4.22%
21. CCC1CCCCN1C(=O)CSc1nc2c(c(=O)n(C)c(=O)n2C)n1C (centres undefined)  4.16%
22. O=C(Cc1cccs1)Nc1cccc(-c2nc3ccccc3[nH]2)c1  3.86%
23. O=C(CCc1nnc(CCCCc2ccccc2)o1)NC(c1cccnc1)C(F)(F)F (centres undefined)  3.83%
24. CC(C)CNC(=O)COC(=O)c1ccccc1OCC(=O)Nc1ccc(Br)cc1  3.51%
25. c1ccc(Nc2nc(N3CCOCC3)c3ccccc3n2)cc1  3.28%
26. O=C(O)c1ccc(/C=N/NC(=O)c2ccc(Br)cc2)cc1  2.79%
27. CCCCOC(=O)Nc1sc2nc(C)cc(C)c2c1-n1cccc1  2.5%
28. O=[N+]([O-])c1cccc(C2=NCCS2)c1  2.43%
29. CC(=O)c1c(C)[nH]c(C(=O)COC(=O)c2cccc(S(=O)(=O)N(C)c3ccccc3)c2)c1C  2.37%
30. COc1ccc(-n2nc(C(=O)Nc3cc(OC)c(OC)c(OC)c3)c3ccccc3c2=O)c(OC)c1  1.85%
31. Cc1ccccc1-c1n[nH]c(=S)n1C  1.64%
32. Cc1ccc(OCC(=O)N/N=C/c2ccncc2)cc1  0.98%
33. O=C(CN1C(=O)NC2(CCCCCC2)C1=O)NC1CC1  0.75%
34. CN(Cc1ccccc1)Cc1ccccc1F  0.6%
35. Fc1ccccc1Cn1cnc(NC(=S)NCCc2ccccc2)n1  0.55%
36. C=CCn1c(CNC(=O)c2ccco2)nnc1SCC(=O)c1ccc(OC)cc1  0.4%
37. Cc1ccccc1NC(=O)Cn1c(=O)n(CC2CCCO2)c(=O)c2ccccc21 (centres undefined)  0.4%
38. COC(=O)Nc1sc2nc(C)cc(C)c2c1-n1cccc1  0.35%
39. O=c1c2ccccc2c(-c2ccccc2)nn1Cc1ccccc1  0.35%
40. CCC(C)NC(=O)CN(C1CCCCC1)S(C)(=O)=O (centres undefined)  0.13%
41. COc1cc(OC)c(NC(=O)c2ccc(Br)o2)cc1Cl  0%
42. CCOC(=O)C1CCCN(C(=O)c2cccc(S(=O)(=O)N3CCOCC3)c2)C1 (centres undefined)  -0.08%
43. c1ccc(-c2nnc(N3CCOCC3)c3ccccc23)cc1  -0.9%
44. O=C(CN1C(=O)NC2(CCCC2)C1=O)NCC1CCCO1 (centres undefined)  -1.75%
45. COc1cc(OC)nc(S(C)(=O)=O)n1  -1.87%
46. CCCC(=O)Nc1ccc(Cl)c(NC(=O)c2ccc(Br)o2)c1  -1.88%
47. Cc1ccc(C(=O)NC(=S)Nc2ccc(N3CCOCC3)cc2)cc1  -3.91%
48. CCn1c(COc2ccccc2)nnc1SCC(=O)NCc1ccco1  -4.68%
49. O=C(Nc1ccncc1)c1cc2ccccc2o1  -5.2%
50. COc1cc(OC)cc(-c2nnc(SCC(=O)Nc3ccc(C(=O)O)cc3)s2)c1  -5.61%
51. Cc1ccc(-n2nc3cc(Cl)c(NC(=O)c4ccco4)cc3n2)cc1  -10%

For `O=C(CN1C(=O)NC(Cc2ccccc2)(Cc2ccccc2)C1=O)NCC1CCCCC1`, the inhibition was 68.1% (active).
With `Cc1cc(C)c2c(-n3cccc3)c(NC(=O)OCc3ccccc3)sc2n1` the inhibition was 36.9% (active).
In the case of `O=C(NCCCN1CCOCC1)c1cnn2c(-c3ccccc3)cc(-c3ccccc3)nc12`, the inhibition is reported as 30.1% (active).
`CCN1CCN(c2c(Cl)cccc2NC(=O)c2ccc(Br)o2)CC1` was tested, and the inhibition was 23.8% (active).
In the case of `Cc1ccc(/C=N/NC(=O)COc2ccccc2-c2ccccc2)cc1`, the inhibition is reported as 22.8% (active).
In the case of `OC(COCCC12CC3CC(CC(C3)C1)C2)CN1CCCCC1` (centres undefined), the inhibition is reported as 26.9% (active).
For `COc1ccc(C(=O)CSc2nnc(COc3ccccc3)n2Cc2ccco2)cc1`, the inhibition was 24.4% (active).
For `Cc1ccc(Cn2c(NC(=O)c3ccco3)nc3ccccc32)cc1`, the inhibition was 24.1% (active).
For `O=C(NCCc1ccc2c(c1)OCCO2)c1cc2ccccc2o1`, the inhibition was 21.4% (active).
`N=c1n(CCc2ccccc2)c2ccccc2n1Cc1ccccc1F` was tested, and the inhibition was 24.2% (active).
With `c1ccc2c(NC3C4CC5CC(C4)CC3C5)nc(N3CCOCC3)nc2c1` (centres undefined) the inhibition was 31.8% (active).
For `O=c1c2ccccc2c(-c2ccc(F)cc2)nn1-c1ccc(C(F)(F)F)cc1`, the inhibition was 21.4% (active).
With `O=C(/C=C/c1ccco1)Nc1cccc(-c2nc3ccccc3[nH]2)c1` the inhibition was 20.3% (active).

Source: PubChem BioAssay AID1040 (The Scripps Research Institute Molecular Screening Center, 2008)
